Results gathered from unrelated publications.
Each line is one published result; the experiments were not run side by side.
CDK4: Cyclin-dependent kinase 4 (CDK4, Homo sapiens, UniProt P11802)
CDK4 with cyclin D1: Cyclin-dependent kinase 4, with cyclin D1 (CDK4, Homo sapiens, UniProt P11802)
CDK4 with cyclin D3: Cyclin-dependent kinase 4, with cyclin D3 (CDK4, Homo sapiens, UniProt P11802)

SMILES | target | test | conditions | remaining binding [%]
O=C(Nc1c[nH]nc1C(=O)NC1CCNCC1)c1cc(F)cc(F)c1 | CDK4 | binding, competition with immobilised ligand | 1 µM | 100
O=C(c1ccc(Nc2ncc(Cl)c(-c3ccc(Cl)s3)n2)cc1)N1CCC(N2CCCC2)CC1 | CDK4 | binding, competition with immobilised ligand | 1 µM | 1.3
Cc1nc(N2CC[C@@H](O)C2)ncc1-c1cc(C(F)(F)F)cc2[nH]ncc12 | CDK4 | binding, competition with immobilised ligand | 1 µM | 63
CN(CCCC(F)(F)F)c1nccc(-c2cnn3ncccc23)n1 | CDK4 with cyclin D1 | binding | 1 µM | 61
COc1cnc(Nc2cccc(S(N)(=O)=O)c2)nc1N1CCN(c2ccccc2)CC1 | CDK4 with cyclin D3 | binding, competition with immobilised ligand | 1 µM | 93
CNCc1ccccc1-c1csc([C@H](C)Nc2nc(C)nc3cc(OC)c(OC)cc23)c1 | CDK4 with cyclin D3 | cell-free assay, competition with immobilised ligand | 1 µM | 96
O=C(NCC1CCOCC1)c1n[nH]cc1NC(=O)c1c(F)cccc1F | CDK4 | binding, competition with immobilised ligand | 1 µM | 92
CN(C)CC#Cc1ccc(OCCCc2sc(N3CCc4cccc(C(=O)Nc5nc6ccccc6s5)c4C3)nc2C(=O)O)c(F)c1 | CDK4 | cell-free assay, competition with immobilised ligand | 1 µM | 100
c1cncc(-c2cccc(Nc3nccc(NC4CCCCC4)n3)c2)c1 | CDK4 with cyclin D1 | binding, competition with immobilised ligand | 10 µM | 100
CNC(=O)[C@@H]1CC[C@@H](n2c(-c3ccc4cnccc4c3)nc3ccc(C(=O)NCc4cccc(C(N)=O)c4)cc32)C1 | CDK4 | binding, competition with immobilised ligand | 1 µM | 100
CNC(=O)c1ccc(Nc2ncc(C(F)(F)F)c(NCc3nccnc3N(C)S(C)(=O)=O)n2)cc1 | CDK4 | cell-free assay, competition with immobilised ligand | 0.1 µM | 100
COc1ccnn2ncc(-c3ccnc(N(C)C)n3)c12 | CDK4 | binding | 1 µM | 95
O=C(c1ccc(Nc2nccc(-c3cc4ccccc4s3)n2)cc1)N1CCC(N2CCCC2)CC1 | CDK4 with cyclin D1 | binding, competition with immobilised ligand | 1 µM | 25
Cc1cnn2ncc(-c3ccnc(N(C)C)n3)c2c1 | CDK4 | binding | 1 µM | 95
O=C(NCCCN1CCOCC1)c1ccc(Nc2nccc(-c3cc4ccccc4s3)n2)cc1 | CDK4 | binding, competition with immobilised ligand | 1 µM | 55
FC(F)(F)Oc1cccc(-c2cnc3ccc(-c4ccncc4)nn23)c1 | CDK4 with cyclin D1 | cell-free assay, competition with immobilised ligand | 5 µM | 46
C[C@@H]1CCN(c2nccc(-c3cnn4ncccc34)n2)C1 | CDK4 with cyclin D1 | binding | 1 µM | 88

SMILES | target | test | conditions | remaining binding [%]
COc1cnc(Nc2cccc(S(N)(=O)=O)c2)nc1N1CCN(c2ccccc2)C(=O)C1 | CDK4 with cyclin D1 | binding, competition with immobilised ligand | 1 µM | 100
C[C@@H](c1ccc(-n2cnc3c(N)ncnc32)cc1)N1CCc2nn(C)c(Cc3ccccc3)c2C1=O | CDK4 | binding, competition with immobilised ligand | 0.1 µM | 85
CCN1CCN(Cc2ccc(C(=O)Nc3ccc(C)c(Oc4ccc5c(c4)CC(=O)N5)c3)cc2C(F)(F)F)CC1 | CDK4 with cyclin D3 | binding, competition with immobilised ligand | 1 µM | 100
Cc1cnc(Nc2ccc(C(=O)N3CCC(N4CCCC4)CC3)cc2)nc1-c1cc2ccccc2s1 | CDK4 with cyclin D1 | binding, competition with immobilised ligand | 1 µM | 1.7
F[C@@H]1CCN(c2nccc(-c3cnn4ncccc34)n2)C1 | CDK4 with cyclin D3 | binding | 1 µM | 92
Cc1cc(NC(=O)c2cccc(S(F)(F)(F)(F)F)c2)cc(-n2ccn3nc(-c4cccnc4)cc23)c1 | CDK4 | cell-free assay, competition with immobilised ligand | 1 µM | 79.3
N[C@@H]1CCN(c2nccc(-c3cnn4ncccc34)n2)C1 | CDK4 with cyclin D3 | binding | 1 µM | 100
O=C(NCCCN1CCOCC1)c1ccc(Nc2ncc(Cl)c(-c3ccc(Cl)s3)n2)cc1 | CDK4 with cyclin D3 | binding, competition with immobilised ligand | 1 µM | 8.4
Cc1c[nH]c2nccc(Oc3c(F)cc(Nc4cc(Cl)nc(N)n4)cc3F)c12 | CDK4 | cell-free assay, competition with immobilised ligand | 0.1 µM | 67
c1cnn2ncc(-c3ccnc(N4CCC45COC5)n3)c2c1 | CDK4 with cyclin D3 | binding | 1 µM | 68
O=C(c1ccc(Nc2ncc(Cl)c(-c3cc4ccccc4s3)n2)cc1)N1CCC(N2CCCC2)CC1 | CDK4 with cyclin D3 | binding, competition with immobilised ligand | 1 µM | 0.8
CCCCN(CCCC)C(=O)CN1C[C@@H](c2cc(OC)c3c(c2)OCO3)[C@H](C(=O)O)[C@H]1CC(C)(C)CCC | CDK4 | cell-free assay, competition with immobilised ligand | 1 µM | 100
C=CC(=O)N1CCC(C(=O)NCC(=O)N2CCN(c3nc(-c4cnc(N)nc4C(F)F)nc(N4CCOCC4)n3)CC2)CC1 | CDK4 with cyclin D1 | binding, competition with immobilised ligand | 1 µM | 83
CC(=O)N1CCC(c2ccc(C(=O)NC3=NCCN3)cc2C(F)(F)F)CC1 | CDK4 with cyclin D1 | cell-free assay, competition with immobilised ligand | 1 µM | 94
COc1ncc2cc3ccccc3nc2c1C#N | CDK4 with cyclin D1 | cell-free assay, competition with immobilised ligand | 5 µM | 82
Nc1ncc2c(n1)-c1c([nH]c3ccc(C#CC4CC4)cc13)CCCC2 | CDK4 with cyclin D1 | binding, competition with immobilised ligand | 1 µM | 93
